Experimental data published in ChEMBL document CHEMBL1275253, “Human antimicrobial peptide LL-37 induces MefE/Mel-mediated macrolide resistance in Streptococcus pneumoniae” (2010).
In brackets after ≈: the same amount, converted by molar mass.

Legend:
Assay type in all cases: functional
Streptococcus pneumoniae [1] = test: Antimicrobial activity against Streptococcus pneumoniae XZ7042 expressing PmefE-lacZ gene induced by pretreatment with 200 ug/ml of LL-37 peptide for 1 hr by microdilution method
Summary of the method: (§1)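 Cultures grown to OD600 0.4, then split and pre-exposed 1 h to subinhibitory LL-37: 200 μg/ml for GA17457 and XZ7042, 50 for XZ8006 and XZ8009, 100 for XZ8004. Cells then at a final 2 × 10^5/ml in 5-fold-diluted TH with 0.5% yeast extract, added to serial dilutions. […] At least three independent experiments.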

Streptococcus pneumoniae [2] = test: Antimicrobial activity against mega::aad9-positive Streptococcus pneumoniae XZ8004 expressing PmefE-lacZ gene induced by pretreatment with 100 ug/ml of LL-37 peptide for 1 hr by microdilution method; summary of the method: as §1
Streptococcus pneumoniae [3] = test: Antimicrobial activity against Streptococcus pneumoniae XZ7042 by microdilution method
Summary of the method: (§2)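 Broth microdilution adapted for cationic antimicrobial peptides. Cultures grown to OD600 0.4 without inducer. Bacteria at a final 2 × 10^5/ml in 5-fold-diluted TH medium with 0.5% yeast extract, added to serial dilutions of test agent. After 1 h at 37°C, samples plated on blood agar and incubated 16 h at 37°C with 5% CO2. MIC and MBC read. At least three independent experiments; one representative shown.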

Streptococcus pneumoniae [4] = test: Antimicrobial activity against Streptococcus pneumoniae XZ7042 expressing PmefE-lacZ gene induced by pretreatment with 1 ug/ml of compound for 1 hr by microdilution method
Summary of the method: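 Reporter: PmefE-lacZ integrated at bga in clinical isolate GA17457 (serotype 19A). Cultures grown to OD600 0.4, split, and grown 1 h with or without a subinhibitory 1 μg/ml inducer. […] Representative of ≥3 experiments.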

Streptococcus pneumoniae [5] = test: Antimicrobial activity against mega::aad9-positive Streptococcus pneumoniae XZ8006 by microdilution method; summary of the method: as §2
Streptococcus pneumoniae [6] = test: Antimicrobial activity against wild-type Streptococcus pneumoniae GA17457 expressing PmefE-lacZ gene induced by pretreatment with 200 ug/ml of LL-37 peptide for 1 hr by microdilution method; summary of the method: as §1
Streptococcus pneumoniae [7] = test: Antimicrobial activity against mega::aad9-positive Streptococcus pneumoniae XZ8006 expressing PmefE-lacZ gene induced by pretreatment with 50 ug/ml of LL-37 peptide for 1 hr by microdilution method; summary of the method: as §1
Streptococcus pneumoniae [8] = test: Antimicrobial activity against mega::aad9-positive Streptococcus pneumoniae XZ8004 by microdilution method; summary of the method: as §2
Streptococcus pneumoniae [9] = test: Antimicrobial activity against mefE-mel::aph3-positive Streptococcus pneumoniae XZ8009 by microdilution method; summary of the method: as §2
Streptococcus pneumoniae [10] = test: Antimicrobial activity against mefE-mel::aph3-positive Streptococcus pneumoniae XZ8009 expressing PmefE-lacZ gene induced by pretreatment with 50 ug/ml of LL-37 peptide for 1 hr by microdilution method; summary of the method: as §1
Streptococcus pneumoniae [11] = test: Antimicrobial activity against wild-type Streptococcus pneumoniae GA17457 by microdilution method; summary of the method: as §2
Streptococcus pneumoniae [12] = test: Antimicrobial activity against wild-type Streptococcus pneumoniae GA17457 expressing PmefE-lacZ gene induced by pretreatment with 1 ug/ml of compound for 1 hr by microdilution method
Summary of the method: (§3)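 Cultures grown to OD600 0.4, split and pre-exposed 1 h to 1 μg/ml erythromycin. Final 2 × 10^5 bacteria/ml in 5-fold-diluted TH with 0.5% yeast extract, added to serial dilutions. After 1 h at 37°C, plated on blood agar. […] At least three independent experiments; one representative shown.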

Streptococcus pneumoniae [13] = test: Antimicrobial activity against mega::aad9-positive Streptococcus pneumoniae XZ8004 expressing PmefE-lacZ gene induced by pretreatment with 100 ug/ml of compound for 1 hr by microdilution method; summary of the method: as §1
Streptococcus pneumoniae [14] = test: Antimicrobial activity against Streptococcus pneumoniae XZ7042 expressing PmefE-lacZ gene induced by pretreatment with 1 ug/ml of erythromycin for 1 hr by microdilution method; summary of the method: as §3
Streptococcus pneumoniae [15] = test: Antimicrobial activity against mega::aad9-positive Streptococcus pneumoniae XZ8006 expressing PmefE-lacZ gene induced by pretreatment with 50 ug/ml of compound for 1 hr by microdilution method; summary of the method: as §1
Streptococcus pneumoniae [16] = test: Antimicrobial activity against wild-type Streptococcus pneumoniae GA17457 expressing PmefE-lacZ gene induced by pretreatment with 1 ug/ml of erythromycin for 1 hr by microdilution method; summary of the method: as §3
Streptococcus pneumoniae [17] = test: Antimicrobial activity against mega::aad9-positive Streptococcus pneumoniae XZ8004 by Etest method
Streptococcus pneumoniae [18] = test: Antimicrobial activity against Streptococcus pneumoniae XZ7042 expressing PmefE-lacZ gene induced by pretreatment with 200 ug/ml of compound for 1 hr by microdilution method; summary of the method: as §1
Streptococcus pneumoniae [19] = test: Antimicrobial activity against Streptococcus pneumoniae XZ7042 by Etest method
Streptococcus pneumoniae [20] = test: Antimicrobial activity against wild-type Streptococcus pneumoniae GA17457 expressing PmefE-lacZ gene induced by pretreatment with 200 ug/ml of compound for 1 hr by microdilution method; summary of the method: as §1
Streptococcus pneumoniae [21] = test: Antimicrobial activity against mefE-mel::aph3-positive Streptococcus pneumoniae XZ8009 by Etest method
Streptococcus pneumoniae [22] = test: Antimicrobial activity against mefE-mel::aph3-positive Streptococcus pneumoniae XZ8009 expressing PmefE-lacZ gene induced by pretreatment with 50 ug/ml of compound for 1 hr by microdilution method; summary of the method: as §1
Streptococcus pneumoniae [23] = test: Antimicrobial activity against wild-type Streptococcus pneumoniae GA17457 by Etest method
Streptococcus pneumoniae [24] = test: Antimicrobial activity against mega::aad9-positive Streptococcus pneumoniae XZ8006 by Etest method

For `CC[C@H]1OC(=O)[C@H](C)[C@@H](O[C@H]2C[C@@](C)(OC)[C@@H](O)[C@H](C)O2)[C@H](C)[C@@H](O[C@@H]2O[C@H](C)C[C@H](N(C)C)[C@H]2O)[C@](C)(O)C[C@@H](C)C(=O)[C@H](C)[C@@H](O)[C@]1(C)O` [ERYTHROMYCIN], the MBC (Streptococcus pneumoniae [1]) was 32 µg/mL (≈ 43.6 µM), the MIC (Streptococcus pneumoniae [1]) was 16 µg/mL (≈ 21.8 µM) and the MBC (Streptococcus pneumoniae [2]) was 4 µg/mL (≈ 5.45 µM). The MIC (Streptococcus pneumoniae [2]) was 0.5 µg/mL (≈ 0.681 µM), the MBC (Streptococcus pneumoniae [3]) was 8 µg/mL (≈ 10.9 µM) and the MIC (Streptococcus pneumoniae [3]) was 1 µg/mL (≈ 1.36 µM). For the same compound, the MBC (Streptococcus pneumoniae [4]) was > 64 µg/mL, the MIC (Streptococcus pneumoniae [4]) was 4 µg/mL (≈ 5.45 µM) and the MBC (Streptococcus pneumoniae [5]) was 4 µg/mL (≈ 5.45 µM). For the same compound, the MIC (Streptococcus pneumoniae [5]) was 0.5 µg/mL (≈ 0.681 µM), the MBC (Streptococcus pneumoniae [6]) was 32 µg/mL (≈ 43.6 µM) and the MIC (Streptococcus pneumoniae [6]) was 8 µg/mL (≈ 10.9 µM). It also gave an MBC (Streptococcus pneumoniae [7]) of 4 µg/mL (≈ 5.45 µM), an MIC (Streptococcus pneumoniae [7]) of 0.5 µg/mL (≈ 0.681 µM) and an MBC (Streptococcus pneumoniae [8]) of 4 µg/mL (≈ 5.45 µM). It also gave an MIC (Streptococcus pneumoniae [8]) of 0.25 µg/mL (≈ 0.341 µM), an MBC (Streptococcus pneumoniae [9]) of 4 µg/mL (≈ 5.45 µM) and an MIC (Streptococcus pneumoniae [9]) of 0.5 µg/mL (≈ 0.681 µM). The MBC (Streptococcus pneumoniae [10]) was 2 µg/mL (≈ 2.73 µM), the MIC (Streptococcus pneumoniae [10]) was 0.125 µg/mL (≈ 0.17 µM) and the MBC (Streptococcus pneumoniae [11]) was 16 µg/mL (≈ 21.8 µM). The MIC (Streptococcus pneumoniae [11]) was 2 µg/mL (≈ 2.73 µM), the MBC (Streptococcus pneumoniae [12]) was > 64 µg/mL and the MIC (Streptococcus pneumoniae [12]) was 8 µg/mL (≈ 10.9 µM).
In the case of `CC[C@H](C)[C@H](NC(=O)[C@H](CCCCN)NC(=O)[C@H](CCC(=O)O)NC(=O)[C@H](CCCCN)NC(=O)[C@H](CO)NC(=O)[C@H](CCCCN)NC(=O)[C@H](CCCNC(=N)N)NC(=O)[C@H](Cc1ccccc1)NC(=O)[C@H](Cc1ccccc1)NC(=O)[C@H](CC(=O)O)NC(=O)CNC(=O)[C@H](CC(C)C)NC(=O)[C@@H](N)CC(C)C)C(=O)NCC(=O)N[C@@H](CCCCN)C(=O)N[C@@H](CCC(=O)O)C(=O)N[C@@H](Cc1ccccc1)C(=O)N[C@@H](CCCCN)C(=O)N[C@@H](CCCNC(=N)N)C(=O)N[C@H](C(=O)N[C@H](C(=O)N[C@@H](CCC(N)=O)C(=O)N[C@@H](CCCNC(=N)N)C(=O)N[C@H](C(=O)N[C@@H](CCCCN)C(=O)N[C@@H](CC(=O)O)C(=O)N[C@@H](Cc1ccccc1)C(=O)N[C@@H](CC(C)C)C(=O)N[C@@H](CCCNC(=N)N)C(=O)N[C@@H](CC(N)=O)C(=O)N[C@@H](CC(C)C)C(=O)N[C@H](C(=O)N1CCC[C@H]1C(=O)N[C@@H](CCCNC(=N)N)C(=O)N[C@H](C(=O)N[C@@H](CCC(=O)O)C(=O)N[C@@H](CO)C(=O)O)[C@@H](C)O)C(C)C)[C@@H](C)CC)C(C)C)[C@@H](C)CC` [CATHELICIDIN], the MBC (Streptococcus pneumoniae [13]) is reported as 250 µg/mL (≈ 55.6 µM), the MIC (Streptococcus pneumoniae [13]) is reported as 125 µg/mL (≈ 27.8 µM) and the MBC (Streptococcus pneumoniae [3]) is reported as 1000 µg/mL (≈ 223 µM). For the same compound, the MIC (Streptococcus pneumoniae [3]) was 500 µg/mL (≈ 111 µM), the MBC (Streptococcus pneumoniae [14]) was > 2000 µg/mL and the MIC (Streptococcus pneumoniae [14]) was 2000 µg/mL. For the same compound, the MBC (Streptococcus pneumoniae [15]) was 250 µg/mL (≈ 55.6 µM), the MIC (Streptococcus pneumoniae [15]) was 125 µg/mL (≈ 27.8 µM) and the MBC (Streptococcus pneumoniae [5]) was 250 µg/mL (≈ 55.6 µM). The MIC (Streptococcus pneumoniae [5]) was 125 µg/mL (≈ 27.8 µM), the MBC (Streptococcus pneumoniae [16]) was > 2000 µg/mL and the MIC (Streptococcus pneumoniae [16]) was 2000 µg/mL. For the same compound, the MIC (Streptococcus pneumoniae [17]) was 0.125 µg/mL (≈ 0.0278 µM), the MBC (Streptococcus pneumoniae [8]) was 500 µg/mL (≈ 111 µM) and the MIC (Streptococcus pneumoniae [8]) was 250 µg/mL (≈ 55.6 µM). For the same compound, the MBC (Streptococcus pneumoniae [18]) was > 2000 µg/mL, the MIC (Streptococcus pneumoniae [18]) was 2000 µg/mL (≈ 445 µM) and the MIC (Streptococcus pneumoniae [19]) was 12 µg/mL (≈ 2.67 µM). The MBC (Streptococcus pneumoniae [9]) was 250 µg/mL (≈ 55.6 µM), the MIC (Streptococcus pneumoniae [9]) was 125 µg/mL (≈ 27.8 µM) and the MBC (Streptococcus pneumoniae [20]) was > 2000 µg/mL. For the same compound, the MIC (Streptococcus pneumoniae [20]) was 2000 µg/mL (≈ 445 µM), the MIC (Streptococcus pneumoniae [21]) was 0.125 µg/mL (≈ 0.0278 µM) and the MBC (Streptococcus pneumoniae [22]) was 250 µg/mL (≈ 55.6 µM). For the same compound, the MIC (Streptococcus pneumoniae [22]) was 64 µg/mL (≈ 14.2 µM), the MIC (Streptococcus pneumoniae [23]) was 12 µg/mL (≈ 2.67 µM) and the MBC (Streptococcus pneumoniae [11]) was 1000 µg/mL (≈ 223 µM). For the same compound, the MIC (Streptococcus pneumoniae [11]) was 500 µg/mL (≈ 111 µM) and the MIC (Streptococcus pneumoniae [24]) was 0.125 µg/mL (≈ 0.0278 µM).
